Measured values as given in EPA's CvTdb concentration-time database.

How the values were obtained:
Rat [1] = assay: concentration in brain after dosing; settings: 2 min; dosed: 2-Methyltetrahydrofuran; 40 mg/kg; iv; Male; Harlan Sprague Dawley
Rat [2] = assay: concentration in brain after dosing; settings: 4 h; dosed: 2-Methyltetrahydrofuran; 40 mg/kg; iv; Female; Harlan Sprague Dawley
Rat [3] = assay: concentration in plasma after dosing; settings: 6 h; dosed: 2-Methyltetrahydrofuran; 40 mg/kg; iv; Male; Harlan Sprague Dawley
Rat [4] = assay: concentration in plasma after dosing; settings: 4 h; dosed: 2-Methyltetrahydrofuran; 40 mg/kg; iv; Female; Harlan Sprague Dawley
Rat [5] = assay: concentration in plasma after dosing; settings: 0.75 h; dosed: 2-Methyltetrahydrofuran; 40 mg/kg; iv; Male; Harlan Sprague Dawley
Rat [6] = assay: concentration in liver after dosing; settings: 6 h; dosed: Fluorotelomer alcohol 8+2; 80 mg/kg; oral; Female; Harlan Sprague Dawley
Rat [7] = assay: concentration in liver after dosing; settings: 0.5 h; dosed: Fluorotelomer alcohol 8+2; 24 mg/kg; oral; Male; Harlan Sprague Dawley
Rat [8] = assay: concentration in plasma after dosing; settings: 3 h; dosed: Fluorotelomer alcohol 8+2; 12 mg/kg; oral; Male; Harlan Sprague Dawley
Rat [9] = assay: concentration in brain after dosing; settings: 12 h; dosed: Fluorotelomer alcohol 8+2; 80 mg/kg; oral; Female; Harlan Sprague Dawley
Rat [10] = assay: concentration in kidney after dosing; settings: 3 h; dosed: Fluorotelomer alcohol 8+2; 80 mg/kg; oral; Female; Harlan Sprague Dawley
Rat [11] = assay: concentration in plasma after dosing; settings: dosed: 678-39-7, 40 mg/kg, iv, Male, F344
Rat [12] = assay: concentration in plasma after dosing; settings: dosed: 678-39-7, 12 mg/kg, iv, Male, F344
Rat [13] = assay: concentration in brain after dosing; settings: 3 h; dosed: Fluorotelomer alcohol 8+2; 24 mg/kg; oral; Male; Harlan Sprague Dawley
Rat [14] = assay: concentration in plasma after dosing; settings: 3 h; dosed: 678-39-7; 40 mg/kg; iv; Male; F344
Rat [15] = assay: concentration in kidney after dosing; settings: 0.5 h; dosed: Fluorotelomer alcohol 8+2; 24 mg/kg; oral; Male; Harlan Sprague Dawley
Rat [16] = assay: concentration in plasma after dosing; settings: 3 h; dosed: Fluorotelomer alcohol 8+2; 12 mg/kg; oral; Male; Harlan Sprague Dawley; remark: listed apart in the source
Rat [17] = assay: concentration in kidney after dosing; settings: 3 h; dosed: Fluorotelomer alcohol 8+2; 80 mg/kg; oral; Female; Harlan Sprague Dawley; remark: listed apart in the source
Rat [18] = assay: concentration in plasma after dosing; settings: 5 min; dosed: Gemfibrozil; 50 mg/kg; oral; Male; Sprague-Dawley
Rat [19] = assay: concentration in plasma after dosing; settings: 0.25 h; dosed: Gemfibrozil; 4.29 mg/kg; oral; Male; Sprague-Dawley
Rat [20] = assay: concentration in plasma after dosing; settings: 10 h; dosed: Gemfibrozil; 4.29 mg/kg; oral; Male; Sprague-Dawley
Rat [21] = assay: concentration in plasma after dosing; settings: 18 h; dosed: Gemfibrozil; 100 mg/kg; oral; Male; Sprague-Dawley
Rat [22] = assay: concentration in plasma after dosing; settings: 2 h; dosed: Gemfibrozil; 4.29 mg/kg; oral; Male; Sprague-Dawley
Rat [23] = assay: concentration in plasma after dosing; settings: 0.25 h; dosed: Gemfibrozil; 100 mg/kg; oral; Male; Sprague-Dawley
Rat [24] = assay: concentration in plasma after dosing; settings: 0.75 h; dosed: Perfluorohexanoic Acid; 40 mg/kg; iv; Male; F344
Rat [25] = assay: concentration in liver after dosing; settings: 1 h; dosed: Perfluorohexanoic Acid; 80 mg/kg; oral; Male; Harlan Sprague Dawley
Rat [26] = assay: concentration in kidney after dosing; settings: 6 h; dosed: Perfluorooctane Sulfonate; 2 mg/kg; oral; Female; Harlan Sprague Dawley
Rat [27] = assay: concentration in brain after dosing; settings: 864 h; dosed: Perfluorooctane Sulfonate; 20 mg/kg; oral; Female; F344
Rat [28] = assay: concentration in plasma after dosing; settings: dosed: Perfluorooctane Sulfonate, 2 mg/kg, oral, Female, Harlan Sprague Dawley
Rat [29] = assay: concentration in kidney after dosing; settings: 864 h; dosed: Perfluorooctane Sulfonate; 2 mg/kg; oral; Female; Harlan Sprague Dawley
Rat [30] = assay: concentration in plasma after dosing; settings: dosed: Perfluorooctane Sulfonate, 2 mg/kg, iv, Female, F344
human = assay: concentration in expired air after dosing; settings: dosed: trichloroethylene, 100 ppm, inhalation, duration: 4 hr, person
How it was run: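 Data points giving concentration or amount against time came from published in vivo toxicokinetic studies and from two structured collections. PubMed searching, classifier screening and manual review located the studies. Most points were digitised from plot screenshots using WebPlotDigitizer, the rest were copied from tables, and all keep their reported units.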

CC1CCCO1 (stereo not drawn) [2-Methyltetrahydrofuran]
Settings | concentration in brain [ng/mL] | concentration in plasma [ng/mL]
Rat [1] | 34000 | –
Rat [2] | 185 | –
Rat [3] | – | 16.9
Rat [4] | – | 245
Rat [5] | – | 23700

O=C(O)CCC(F)(F)C(F)(F)C(F)(F)C(F)(F)C(F)(F)C(F)(F)C(F)(F)F [Fluorotelomer acid 7+3]
Settings | concentration in brain [ng/g] | concentration in kidney [ng/g] | concentration in liver [ng/g] | concentration in plasma [ng/mL]
Rat [6] | – | – | 9210 | –
Rat [7] | – | – | 347 | –
Rat [8] | – | – | – | 866
Rat [9] | 484 | – | – | –
Rat [10] | – | 5820 | – | –
Rat [13] | 440 | – | – | –
Rat [14] | – | – | – | 2370
Rat [15] | – | 198 | – | –
Rat [16] | – | – | – | 726
Rat [17] | – | 5620 | – | –

concentration in plasma [ng/mL]
Settings | 0.25 h | 0.5 h | 6 h | 9 h
Rat [11] | 115 | – | 2200 | –
Rat [12] | – | 167 | – | 164

Cc1ccc(C)c(OCCCC(C)(C)C(=O)O)c1 [Gemfibrozil]
Settings | concentration in plasma [ng/mL]
Rat [18] | 7230
Rat [19] | 509
Rat [20] | 405
Rat [21] | 3300
Rat [22] | 74.1
Rat [23] | 35700

O=C(O)C(F)(F)C(F)(F)C(F)(F)C(F)(F)C(F)(F)F [Perfluorohexanoic Acid]
Settings | concentration in liver [ng/g] | concentration in plasma [ng/mL]
Rat [24] | – | 15200
Rat [25] | 83600 | –

O=S(=O)([O-])C(F)(F)C(F)(F)C(F)(F)C(F)(F)C(F)(F)C(F)(F)C(F)(F)C(F)(F)F [Perfluorooctane Sulfonate]
Settings | concentration in brain [ng/g] | concentration in kidney [ng/g]
Rat [26] | – | 9250
Rat [27] | 2700 | –
Rat [29] | – | 2960

concentration in plasma [ng/mL]
Settings | 5 min | 6 h | 12 h | 864 h | 1200 h
Rat [28] | 38.2 | – | 7740 | – | 892
Rat [30] | – | 4560 | – | 1530 | –

ClC=C(Cl)Cl [trichloroethylene]
human
Settings | concentration in expired air
0 h | 1940 nM
0.053 h | 22.4 ppm
0.17 h | 302 nM
0.2372 h | 3.23 ppm
0.3175 h | 7.33 ppm
0.4773 h | 6.01 ppm
0.5 h | 200 nM
0.5703 h | 2.6 ppm
0.97 h | 1.56 ppm
1 h | 129 nM
1.022 h | 2.96 ppm
1.5 h | 101 nM
2 h | 79 nM
2.009 h | 0.691 ppm
2.015 h | 1.22 ppm
2.5 h | 62 nM
3 h | 61 nM
3.5 h | 54 nM
4 h | 49 nM
4.021 h | 0.521 ppm
4.039 h | 1.03 ppm
4.5 h | 43 nM
5 h | 42 nM
5.996 h | 0.868 ppm
6 h | 33 nM
6.02 h | 0.517 ppm
7 h | 27 nM
7.979 h | 0.777 ppm
8 h | 21 nM
9 h | 21 nM
10 h | 16 nM
10.1 h | 0.554 ppm
326 s | 12.3 ppm
